This note sets out measurements from PubChem BioAssay.

Active and inactive are the calls of the source.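 The calls were made as follows, unless noted: active = viability loss from added drug above about 55%, and viability with drug at most 40%, in both replicates (limit read from the data, passing the limit was not always enough); inconclusive = both conditions met in only one replicate; inactive = neither replicate meets both conditions.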

The nature of test [1]: HUVEC growth inhibition – cell-based, human, primary screen (AID 575;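 active = viability at or below 30% in both replicate assays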;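 also: 100% = median of untreated cell wells with 0.1% DMSO on each plate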). The conditions noted are these: HUVEC proliferation, CellTiter-Glo luminescence, 72 h; at 10 µM; stronger effect = lower value. In short, it runs like this: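 Timing: 72 h treatment at 37 °C; material: HUVEC primary cells; technique: CellTiter-Glo luminescence measuring cellular ATP; controls: vehicle and MePR control wells; measure: percent of median DMSO-control luminescence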
For orientation: ATP-based viability assays read luminescence as a measure of living cells.

Test [2] in a line: growth inhibitors of H69AR lung tumor, primary screen, human, duplicate replicates (AID 580;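 active = viability at or under a set limit in both replicates, limit being median viability minus 3 SD, cut at about 48% in these data, passing the limit was not always enough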;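 also: 100% = mean luminescence of untreated wells and 0% = no signal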). The conditions noted are these: H69AR lung tumor cells viability, ATP luminescence, 72 h; at 10 µM; stronger effect = lower value.
A short description of test [3]: reversal of MRP1-mediated doxorubicin resistance, pilot screen, H69AR cells, doxorubicin co-treatment (AID 601). The conditions noted are these: CellTiter-Glo, 72 h, at 10 µM; for differential viability (reversal): stronger effect = higher value.
Test [4] in a line: 384-well plate pilot, post-Golgi transport modulator project, inhibition of yeast transport mutant growth (AID 636; in the data active = inhibition above about 31%). The conditions noted are these: absorbance 615 nm, about 18 h, stronger effect = higher value.
A short description of test [5]: growth suppression of yeast trafficking mutant, preliminary HTS, modulators of trafficking downstream of Golgi apparatus project, 1536-format plate, OD 615 nm (AID 637; in the data active = inhibition above about 30%). The conditions noted are these: yeast transport mutant growth, absorbance 615 nm, 18 h; stronger effect = higher value.
[6] abbreviates: H69AR cells + 2 uM doxorubicin, measured here: viability with 2 uM doxorubicin, stronger effect = lower value.
Setting [7] is: H69AR cells, compound alone cytotoxicity.

By viability is commonly meant a read-out of living cells in per cent, often relative to untreated cells. By inhibition is commonly meant the change of the read-out against control, counted positive when it falls. For `O=c1c2ccc(-c3nnc4n3-c3ccccc3SC4)cc2nc2n1CCCCC2`, the viability in test [1] is 94.9% (inactive); in test [2] it was 94.4% (inactive); in test [3] (setting [6]), 85.5%; in test [3] (setting [7]), 94.4%. Moreover, in test [3] (H69AR cells + 2 uM doxorubicin), the differential viability (reversal) was 8.88% (inactive). For the same compound, the inhibition is -5.33% (inactive) in test [4] and 6.83% (inactive) in test [5].
With `COc1ccc(OC(C)C(=O)N2CCN(c3ccccn3)CC2)cc1` (configuration not stated), the viability was 106% (inactive) in test [1], 94.4% (inactive) in test [2], 89.3% in test [3] (setting [6]) and 94.4% in test [3] (setting [7]). The differential viability (reversal) in test [3] (H69AR cells + 2 uM doxorubicin) was 5.04% (inactive). Further, the inhibition in test [4] is -3.95% (inactive); in test [5], -0.32% (inactive).
`CC1CCN(C(=O)CSc2nnc(-c3cccnc3)n2C2CCCCC2)CC1`: the viability in test [1] is 112% (inactive); in test [2], 97.5% (inactive); in test [3] (setting [6]), 101%; in test [3] (setting [7]), 97.5%. In addition, the differential viability (reversal) in test [3] (H69AR cells + 2 uM doxorubicin) is -3.36% (inactive). Besides, the inhibition in test [4] was -2.76% (inactive); in test [5], 0.16% (inactive).
With `Nc1nc(CN2CCOCC2)cs1`, the viability in test [1] was 101% (inactive); in test [2] it was 100% (inactive); in test [3] (setting [6]), 96.1%; in test [3] (setting [7]), 100%. Further, the differential viability (reversal) in test [3] (H69AR cells + 2 uM doxorubicin) is 3.83% (inactive). Moreover, the inhibition in test [4] is -1.69% (inactive); in test [5] it was 0.95% (inactive).
In the case of `C=CCC(Nc1ccco1)c1ccccc1` (configuration not stated), the viability was 95.8% (inactive) in test [1], 102% (inactive) in test [2], 87.8% in test [3] (setting [6]) and 102% in test [3] (setting [7]). For the same compound, in test [3] (H69AR cells + 2 uM doxorubicin), the differential viability (reversal) is 14.1% (inactive). Moreover, the inhibition in test [4] was -3.55% (inactive); in test [5], -0.32% (inactive).
Turning to `O=C(NCCN1CCCCCC1)c1ccc(N2CCCC2=O)cc1`, the viability in test [1] is 91% (inactive); in test [2] it was 95.9% (inactive); in test [3] (setting [6]) it was 92.5%; in test [3] (setting [7]) it was 95.9%. Further, the differential viability (reversal) in test [3] (H69AR cells + 2 uM doxorubicin) was 3.38% (inactive). Besides, the inhibition was -7.2% (inactive) in test [4] and 12.5% (inactive) in test [5].
For `CCCCCCNC(=O)c1c(N)n(/N=C/c2ccco2)c2nc3ccccc3nc12`, the viability was 53.7% (inactive) in test [1], 78.4% (inactive) in test [2], 79.4% in test [3] (setting [6]) and 78.4% in test [3] (setting [7]). In test [3] (H69AR cells + 2 uM doxorubicin), the differential viability (reversal) was -0.96% (inactive). Besides, the inhibition in test [4] is -4.4% (inactive); in test [5], -0.16% (inactive).
`O=C1CCCc2c1nn(-c1ccccc1)[n+]2[O-]`: the viability in test [1] was 110% (inactive); in test [2], 98.1% (inactive); in test [3] (setting [6]), 96.5%; in test [3] (setting [7]), 98.1%. The differential viability (reversal) in test [3] (H69AR cells + 2 uM doxorubicin) is 1.57% (inactive). Besides, the inhibition in test [4] was -5.33% (inactive); in test [5] it was -5.4% (inactive).
For `COCC(C)NC(=O)CCS(=O)(=O)c1nc(-c2ccc(OC)cc2)cc(C(F)(F)F)n1` (configuration not stated), the viability in test [1] is 8.82% (active); in test [2], 23.7% (active); in test [3] (setting [6]), 35.3%; in test [3] (setting [7]), 23.7%. Also, the differential viability (reversal) in test [3] (H69AR cells + 2 uM doxorubicin) was -11.7% (inactive). For the same compound, the results for the inhibition in test [4] and in test [5] were -7.87% (inactive) and -0.63% (inactive), respectively.
For `O=C(Nc1ccc2c(c1)OCO2)c1cccc(Cl)c1`, the viability is 71.4% (inactive) in test [1], 104% (inactive) in test [2], 90.3% in test [3] (setting [6]) and 104% in test [3] (setting [7]). In test [3] (H69AR cells + 2 uM doxorubicin), the differential viability (reversal) is 13.2% (inactive). Moreover, the inhibition in test [4] was -3.87% (inactive); in test [5], 16.8% (inactive).
As for `COC(=O)c1ccc2c(c1)C(=O)N(C1CCCCC1)C2=O`, the viability in test [1] was 105% (inactive); in test [2], 104% (inactive); in test [3] (setting [6]) it was 96.7%; in test [3] (setting [7]) it was 104%. Also, in test [3] (H69AR cells + 2 uM doxorubicin), the differential viability (reversal) was 7.39% (inactive). Also, the inhibition in test [4] is -2.93% (inactive); in test [5] it was 1.11% (inactive).
For `O=C(CCC(=O)N1CCN(S(=O)(=O)c2ccccc2)CC1)c1cccs1`, the viability in test [1] is 102% (inactive); in test [2], 90.9% (inactive); in test [3] (setting [6]), 86.5%; in test [3] (setting [7]) it was 90.9%. Further, the differential viability (reversal) in test [3] (H69AR cells + 2 uM doxorubicin) is 4.42% (inactive). Also, the figures for the inhibition in test [4] and in test [5] were -5.32% (inactive) and -3.33% (inactive), respectively.
With `COc1ccc(CCNS(=O)(=O)c2ccc3c(c2)OCCO3)cc1`, the viability in test [1] is 109% (inactive); in test [2] it was 103% (inactive); in test [3] (setting [6]), 92.6%; in test [3] (setting [7]) it was 103%. Moreover, in test [3] (H69AR cells + 2 uM doxorubicin), the differential viability (reversal) is 10.1% (inactive). Besides, the figures for the inhibition in test [4] and in test [5] were -0.53% (inactive) and -3.17% (inactive), respectively.
As to `O=c1oc2ccccc2c(O)c1CN1CCCCC1`, the viability is 96.3% (inactive) in test [1], 99.9% (inactive) in test [2], 83.8% in test [3] (setting [6]) and 99.9% in test [3] (setting [7]). Besides, the differential viability (reversal) in test [3] (H69AR cells + 2 uM doxorubicin) was 16.1% (inactive). Further, the inhibition in test [4] is -6% (inactive); in test [5], 2.22% (inactive).
`COc1cccc(-c2noc(CCC(=O)NC3CCCCC3)n2)c1`: the viability in test [1] was 91.5% (inactive); in test [2], 97.6% (inactive); in test [3] (setting [6]) it was 97.3%; in test [3] (setting [7]) it was 97.6%. Further, the differential viability (reversal) in test [3] (H69AR cells + 2 uM doxorubicin) is 0.295% (inactive). In addition, the figures for the inhibition in test [4] and in test [5] were -2.63% (inactive) and -5.4% (inactive), respectively.
As for `C=Cn1c(N2CCOCC2)nc2c1c(=O)[nH]c(=O)n2C`, the viability in test [1] is 98.8% (inactive); in test [2], 97.1% (inactive); in test [3] (setting [6]), 88.8%; in test [3] (setting [7]), 97.1%. Moreover, in test [3] (H69AR cells + 2 uM doxorubicin), the differential viability (reversal) was 8.31% (inactive). The inhibition in test [4] is -4.8% (inactive); in test [5] it was 1.59% (inactive).
`S=c1nc(C2CC2)[nH]c2ccccc12`: the viability is 78.3% (inactive) in test [1], 94% (inactive) in test [2], 88% in test [3] (setting [6]) and 94% in test [3] (setting [7]). For the same compound, the differential viability (reversal) in test [3] (H69AR cells + 2 uM doxorubicin) was 5.99% (inactive). In addition, the inhibition in test [4] was -0.92% (inactive); in test [5], 0.63% (inactive).
For the compound `CCCCNC(=O)OC(C)CNC(=O)Oc1cccc(C)c1` (configuration not stated), the viability is 75.7% (inactive) in test [1], 93.8% (inactive) in test [2], 92.2% in test [3] (setting [6]) and 93.8% in test [3] (setting [7]). The differential viability (reversal) in test [3] (H69AR cells + 2 uM doxorubicin) is 1.64% (inactive). The inhibition in test [4] was -4.08% (inactive); in test [5], 3.49% (inactive).
With `CC(=O)N1CCN(S(=O)(=O)c2ccc(S(=O)(=O)NC3CC3)cc2)CC1`, the viability in test [1] is 112% (inactive); in test [2], 92.3% (inactive); in test [3] (setting [6]), 87.3%; in test [3] (setting [7]), 92.3%. In addition, in test [3] (H69AR cells + 2 uM doxorubicin), the differential viability (reversal) is 5.03% (inactive). The results for the inhibition in test [4] and in test [5] were -6.8% (inactive) and 2.86% (inactive), respectively.
For `O=C(CN(CC1CCCO1)C(=O)CCC(=O)Nc1ccccn1)NCC1CCCO1` (configuration not stated), the viability in test [1] was 103% (inactive); in test [2], 100% (inactive); in test [3] (setting [6]) it was 88.2%; in test [3] (setting [7]), 100%. Further, the differential viability (reversal) in test [3] (H69AR cells + 2 uM doxorubicin) was 11.8% (inactive). Besides, the inhibition in test [4] was -7.73% (inactive); in test [5] it was -3.97% (inactive).
With `COc1ccc(C2C(C(C)=O)=C(C)N=c3s/c(=C\c4ccc5c(c4)OCO5)c(=O)n32)c(OC)c1` (configuration not stated), the viability was 77.2% (inactive) in test [1], 99.7% (inactive) in test [2], 103% in test [3] (setting [6]) and 99.7% in test [3] (setting [7]). Moreover, in test [3] (H69AR cells + 2 uM doxorubicin), the differential viability (reversal) is -2.84% (inactive). The inhibition in test [4] was -2.08% (inactive); in test [5] it was -4.76% (inactive).
